Common to all, as to type: functional
Test [1] deals with Candida albicans. The experiment in a line: Antifungal activity against Candida albicans SC5314 after 24 hrs by serial dilution method. The settings on record: SC5314, 24 h. The essentials:
(§1)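 MIC by broth serial dilution per NCCLS/CLSI (M27-A3 yeasts, M38-A2 filamentous) in 96-well plates; ATCC strains plus clinical isolates; C. parapsilosis 22019 run as quality-control strain in every assay. Compounds dissolved in DMSO, serially diluted in growth medium; incubation 35 °C; MIC read at 24 h (Candida), 48 h (A. fumigatus), 72 h (C. neoformans).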

In test [2] the test system is Candida albicans. Put plainly: Antifungal activity against Candida albicans Y0109 after 24 hrs by serial dilution method. The settings on record: Y0109, 24 h. The essentials: as §1
Another test concerns Candida parapsilosis. The experiment in a line: Antifungal activity against Candida parapsilosis 22019 after 24 hrs by serial dilution method. The settings on record: Lodderomyces parapsilosis, 22019, 24 h. The essentials: as §1
The test system of another test is Cryptococcus neoformans. The experiment in a line: Antifungal activity against Cryptococcus neoformans 32609 after 72 hrs by serial dilution method. The settings on record: Cryptococcus neoformans, 32609, 72 h. The essentials:
as §1

A further test has as its system Nakaseomyces glabratus. Put plainly: Antifungal activity against Candida glabrata 537 after 24 hrs by serial dilution method. The settings on record: Nakaseomyces glabratus, 537, 24 h. An outline of the steps:
as §1

The next test deals with Aspergillus fumigatus. Put plainly: Antifungal activity against Aspergillus fumigatus 7544 after 48 hrs by serial dilution method. The settings on record: Aspergillus fumigatus, 7544, 48 h. An outline of the steps: as §1

The values below come from ChEMBL document CHEMBL3616399, “Design, synthesis, and structure-activity relationship studies of novel thienopyrrolidone derivatives with strong antifungal activity against Aspergillus fumigates” (Eur J Med Chem, 2015).

Structures are written as SMILES. ≈ marks a conversion by molar mass, not a printed value.

Turning to `C[C@@H](N1CCn2nc(-c3ccc(C#N)nc3)nc2C1)[C@](O)(Cn1cncn1)c1ccc(F)cc1F`, the MIC in the test with Candida albicans [1] came to 0.0156 µg/mL (≈ 0.0327 µM); against Candida albicans [2] it was 0.0156 µg/mL (≈ 0.0327 µM); against Candida parapsilosis, 0.0156 µg/mL (≈ 0.0327 µM); against Cryptococcus neoformans it was 0.0625 µg/mL (≈ 0.131 µM); with Nakaseomyces glabratus, 0.0156 µg/mL (≈ 0.0327 µM); with Aspergillus fumigatus it was 2 µg/mL (≈ 4.19 µM).
On to `C[C@@H](N1CCc2nc(-c3cncnc3)sc2C1)[C@](O)(Cn1cncn1)c1ccc(F)cc1F`, for which the MIC with Candida albicans [1] worked out at 0.0312 µg/mL (≈ 0.0666 µM); in the test on Candida albicans [2], 0.0625 µg/mL (≈ 0.133 µM); with Candida parapsilosis it was 0.0625 µg/mL (≈ 0.133 µM); against Cryptococcus neoformans, 0.0625 µg/mL (≈ 0.133 µM); in the test on Nakaseomyces glabratus, 0.0625 µg/mL (≈ 0.133 µM); in the test on Aspergillus fumigatus, 2 µg/mL (≈ 4.26 µM).
Take `C[C@@H](N1CCc2sc(-c3ccncc3)cc2C1)[C@](O)(Cn1cncn1)c1ccc(F)cc1F`: the MIC against Candida albicans [1] is 0.25 µg/mL (≈ 0.535 µM); in the test on Candida albicans [2], 0.5 µg/mL (≈ 1.07 µM); against Candida parapsilosis, 0.5 µg/mL (≈ 1.07 µM); in the test with Cryptococcus neoformans, 0.5 µg/mL (≈ 1.07 µM); against Nakaseomyces glabratus, 4 µg/mL (≈ 8.56 µM); in the test with Aspergillus fumigatus it was above 32 µg/mL.
With `C[C@@H](N1CCc2cc(-c3cncnc3)sc2C1)[C@](O)(Cn1cncn1)c1ccc(F)cc1F`, the MIC in the test on Candida albicans [1] is 0.25 µg/mL (≈ 0.534 µM); against Candida albicans [2] it was 0.125 µg/mL (≈ 0.267 µM); in the test on Candida parapsilosis, 0.125 µg/mL (≈ 0.267 µM); with Cryptococcus neoformans, 0.125 µg/mL (≈ 0.267 µM); with Nakaseomyces glabratus, 1 µg/mL (≈ 2.13 µM); with Aspergillus fumigatus it was 32 µg/mL (≈ 68.3 µM).
With `C[C@@H](N1Cc2sc(Br)cc2C1=O)[C@](O)(Cn1cncn1)c1ccc(F)cc1F`, the MIC in the test on Candida albicans [1] turned out to be 0.0312 µg/mL (≈ 0.0666 µM); against Candida albicans [2] it was 0.0625 µg/mL (≈ 0.133 µM); in the test on Candida parapsilosis, 0.0625 µg/mL (≈ 0.133 µM); in the test with Cryptococcus neoformans it was 0.125 µg/mL (≈ 0.266 µM); in the test on Nakaseomyces glabratus, 0.125 µg/mL (≈ 0.266 µM); against Aspergillus fumigatus it was 32 µg/mL (≈ 68.2 µM).
For the molecule `C[C@@H](N1Cc2sc(-c3ccccc3)cc2C1=O)[C@](O)(Cn1cncn1)c1ccc(F)cc1F`, the minimal inhibitory concentration (MIC) against Candida albicans [1] was 0.0156 µg/mL (≈ 0.0334 µM); with Candida albicans [2] it was 0.0312 µg/mL (≈ 0.067 µM); with Candida parapsilosis, 0.0312 µg/mL (≈ 0.067 µM); against Cryptococcus neoformans it was 0.0625 µg/mL (≈ 0.134 µM); with Nakaseomyces glabratus, 0.0625 µg/mL (≈ 0.134 µM); in the test with Aspergillus fumigatus, 32 µg/mL (≈ 68.6 µM).
As to `C[C@@H](N1Cc2sc(-c3ccncc3)cc2C1=O)[C@](O)(Cn1cncn1)c1ccc(F)cc1F`, the MIC is 0.0156 µg/mL (≈ 0.0334 µM) in the test with Candida albicans [1]; 0.0156 µg/mL (≈ 0.0334 µM) in the test with Candida albicans [2]; 0.0312 µg/mL (≈ 0.0668 µM) with Candida parapsilosis; 0.0156 µg/mL (≈ 0.0334 µM) with Cryptococcus neoformans; 0.0625 µg/mL (≈ 0.134 µM) in the test with Nakaseomyces glabratus; above 64 µg/mL against Aspergillus fumigatus.
Consider `C[C@@H](N1Cc2sc(-c3cccnc3)cc2C1=O)[C@](O)(Cn1cncn1)c1ccc(F)cc1F`, for which the MIC in the test with Candida albicans [1] turned out to be 0.0156 µg/mL (≈ 0.0334 µM); against Candida albicans [2], 0.0156 µg/mL (≈ 0.0334 µM); with Candida parapsilosis it was 0.0156 µg/mL (≈ 0.0334 µM); in the test with Cryptococcus neoformans, 0.0156 µg/mL (≈ 0.0334 µM); in the test with Nakaseomyces glabratus, 0.0156 µg/mL (≈ 0.0334 µM); against Aspergillus fumigatus, 16 µg/mL (≈ 34.2 µM).
For `C[C@@H](N1Cc2sc(-c3cncnc3)cc2C1=O)[C@](O)(Cn1cncn1)c1ccc(F)cc1F`, the minimum inhibitory concentration (MIC) is 0.0156 µg/mL (≈ 0.0333 µM) in the test on Candida albicans [1]; 0.0156 µg/mL (≈ 0.0333 µM) against Candida albicans [2]; 0.0156 µg/mL (≈ 0.0333 µM) in the test on Candida parapsilosis; 0.0078 µg/mL (≈ 0.0166 µM) in the test on Cryptococcus neoformans; 0.0156 µg/mL (≈ 0.0333 µM) against Nakaseomyces glabratus; 32 µg/mL (≈ 68.3 µM) against Aspergillus fumigatus.
On to `C[C@@H](N1Cc2sc(-c3ccc(C#N)nc3)cc2C1=O)[C@](O)(Cn1cncn1)c1ccc(F)cc1F`, for which the MIC with Candida albicans [1] is 0.0156 µg/mL (≈ 0.0317 µM); against Candida albicans [2] it was 0.0156 µg/mL (≈ 0.0317 µM); against Candida parapsilosis it was 0.0156 µg/mL (≈ 0.0317 µM); in the test on Cryptococcus neoformans it was 0.0156 µg/mL (≈ 0.0317 µM); against Nakaseomyces glabratus, 0.0625 µg/mL (≈ 0.127 µM); against Aspergillus fumigatus it was 32 µg/mL (≈ 65 µM).
For `COc1ccc(-c2cc3c(s2)CN([C@H](C)[C@](O)(Cn2cncn2)c2ccc(F)cc2F)C3=O)cn1`, the MIC in the test with Candida albicans [1] amounted to 0.0156 µg/mL (≈ 0.0314 µM); in the test with Candida albicans [2] it was 0.0156 µg/mL (≈ 0.0314 µM); against Candida parapsilosis it was 0.0156 µg/mL (≈ 0.0314 µM); against Cryptococcus neoformans it was 0.0156 µg/mL (≈ 0.0314 µM); in the test with Nakaseomyces glabratus it was 0.0156 µg/mL (≈ 0.0314 µM); with Aspergillus fumigatus, 64 µg/mL (≈ 129 µM).
`C[C@@H](N1Cc2sc(-c3cncc(F)c3)cc2C1=O)[C@](O)(Cn1cncn1)c1ccc(F)cc1F`: the MIC is 0.0078 µg/mL (≈ 0.0161 µM) against Candida albicans [1]; 0.0156 µg/mL (≈ 0.0321 µM) against Candida albicans [2]; 0.0156 µg/mL (≈ 0.0321 µM) in the test on Candida parapsilosis; 0.0078 µg/mL (≈ 0.0161 µM) against Cryptococcus neoformans; 0.0625 µg/mL (≈ 0.129 µM) against Nakaseomyces glabratus; above 64 µg/mL in the test on Aspergillus fumigatus.
With `COc1ncc(-c2cc3c(s2)CN([C@H](C)[C@](O)(Cn2cncn2)c2ccc(F)cc2F)C3=O)cn1`, the MIC against Candida albicans [1] turned out to be 0.0156 µg/mL (≈ 0.0313 µM); against Candida albicans [2] it was 0.0156 µg/mL (≈ 0.0313 µM); against Candida parapsilosis it was 0.0156 µg/mL (≈ 0.0313 µM); in the test with Cryptococcus neoformans, 0.0156 µg/mL (≈ 0.0313 µM); in the test with Nakaseomyces glabratus, 0.0156 µg/mL (≈ 0.0313 µM); against Aspergillus fumigatus it was 16 µg/mL (≈ 32.1 µM).
With `C[C@@H](N1Cc2cc(-c3ccccc3)sc2C1=O)[C@](O)(Cn1cncn1)c1ccc(F)cc1F`, the MIC with Candida albicans [1] was determined as 0.0156 µg/mL (≈ 0.0334 µM); with Candida albicans [2], 0.0312 µg/mL (≈ 0.067 µM); against Candida parapsilosis it was 0.0625 µg/mL (≈ 0.134 µM); in the test with Cryptococcus neoformans, 0.0625 µg/mL (≈ 0.134 µM); against Nakaseomyces glabratus, 0.125 µg/mL (≈ 0.268 µM); in the test on Aspergillus fumigatus, 8 µg/mL (≈ 17.1 µM).
